This note sets out measurements from ChEMBL document CHEMBL5661969, “Preclinical evaluation of a potent novel DNA-dependent protein kinase inhibitor NU7441” (Cancer Res, 2006).

The structures appear in SMILES notation.

The nature of series [1]: Bioavailability in BALB/c mouse at 5 mg/kg, iv by HPLC analysis. The format is ADME, organism-based. The conditions noted are these: in vivo. A digest of the protocol: (§1)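 Female BALB/c mice dosed 5 mg/kg i.v. in 10% DMSO/10% cyclodextrin in saline, or 10 mg/kg i.p. or orally at 1 mg/mL in 40% PEG400/saline. Plasma taken at 5, 10, 15, 30, 60, 90, 120, 180, 240 and 360 min, three mice per time. Acetonitrile precipitation, C18 HPLC with UV detection at 329 nm against a plasma standard curve. Parameters derived from mean concentrations.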

Series [2] is described as follows: Cmax in BALB/c mouse at 10 mg/kg, po by HPLC analysis. The format is ADME, organism-based. To be noted: in vivo. A digest of the protocol: as §1
Series [3] is described as follows: Elimination half life in BALB/c mouse at 5 mg/kg, iv by HPLC analysis. The conditions noted are these: in vivo, read-out: beta t1/2. It counts as ADME, organism-based. A digest of the protocol:
as §1

Series [4] is described as follows: Cytotoxicity against Chinese hamster DNA-PK deficient V3 cells assessed as cell survival at 0.5 umol/L measured after 16 hrs by crystal violet staining based assay relative to control. To be noted: dose 0.5 µmol/L, read-out: Activity. It counts as toxicity, Cricetulus griseus. The procedure, abridged:
(§2)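 Exponentially growing cells exposed 16 h to agent (0.5 or 1.0 μmol/L), with or without etoposide or doxorubicin, at 0.5% DMSO final; controls get DMSO alone. Cells are then trypsinized, reseeded at 100–100,000 per dish in drug-free medium and grown 10–14 days. Colonies stained with crystal violet and counted automatically.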

Series [5] in a line: Cmax in BALB/c mouse at 10 mg/kg, ip by HPLC analysis. It counts as ADME, organism-based. The conditions noted are these: in vivo. The procedure, abridged:
as §1

A short description of series [6]: In vivo inhibition of DNA-PK in human SW620 cells xenografted athymic nude CD1 mouse assessed as potentiation of etoposide phosphate-induced antitumor activity by measuring tumor growth delay at 10 mg/kg, ip administered 5 times daily for 5 days (reference value: 2.7 day). It counts as functional, SW-620. To be noted: time 5 day. A digest of the protocol: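 CD-1 nude mice carry palpable s.c. SW620 xenografts (~5×5 mm, 8-10 days), five per group. Treated i.p. daily for 5 days with saline, agent in 40% PEG 400/saline, etoposide phosphate 11.35 mg/kg (equal to 10 mg/kg etoposide), or both, agent given immediately before etoposide phosphate. Read-outs are median relative tumour volume, time to 4× volume (growth delay) and body weight.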
For orientation: Xenograft models place foreign cells or tissue in a host animal.

For series [7], the target named is DNA-dependent protein kinase catalytic subunit (Homo sapiens, UniProt P78527). Nature of the series: Inhibition of human HeLa cell nuclear extract purified DNA-PK using p53 peptide as substrate by ELISA.
Sequence of DNA-dependent protein kinase catalytic subunit (P78527 whole entry): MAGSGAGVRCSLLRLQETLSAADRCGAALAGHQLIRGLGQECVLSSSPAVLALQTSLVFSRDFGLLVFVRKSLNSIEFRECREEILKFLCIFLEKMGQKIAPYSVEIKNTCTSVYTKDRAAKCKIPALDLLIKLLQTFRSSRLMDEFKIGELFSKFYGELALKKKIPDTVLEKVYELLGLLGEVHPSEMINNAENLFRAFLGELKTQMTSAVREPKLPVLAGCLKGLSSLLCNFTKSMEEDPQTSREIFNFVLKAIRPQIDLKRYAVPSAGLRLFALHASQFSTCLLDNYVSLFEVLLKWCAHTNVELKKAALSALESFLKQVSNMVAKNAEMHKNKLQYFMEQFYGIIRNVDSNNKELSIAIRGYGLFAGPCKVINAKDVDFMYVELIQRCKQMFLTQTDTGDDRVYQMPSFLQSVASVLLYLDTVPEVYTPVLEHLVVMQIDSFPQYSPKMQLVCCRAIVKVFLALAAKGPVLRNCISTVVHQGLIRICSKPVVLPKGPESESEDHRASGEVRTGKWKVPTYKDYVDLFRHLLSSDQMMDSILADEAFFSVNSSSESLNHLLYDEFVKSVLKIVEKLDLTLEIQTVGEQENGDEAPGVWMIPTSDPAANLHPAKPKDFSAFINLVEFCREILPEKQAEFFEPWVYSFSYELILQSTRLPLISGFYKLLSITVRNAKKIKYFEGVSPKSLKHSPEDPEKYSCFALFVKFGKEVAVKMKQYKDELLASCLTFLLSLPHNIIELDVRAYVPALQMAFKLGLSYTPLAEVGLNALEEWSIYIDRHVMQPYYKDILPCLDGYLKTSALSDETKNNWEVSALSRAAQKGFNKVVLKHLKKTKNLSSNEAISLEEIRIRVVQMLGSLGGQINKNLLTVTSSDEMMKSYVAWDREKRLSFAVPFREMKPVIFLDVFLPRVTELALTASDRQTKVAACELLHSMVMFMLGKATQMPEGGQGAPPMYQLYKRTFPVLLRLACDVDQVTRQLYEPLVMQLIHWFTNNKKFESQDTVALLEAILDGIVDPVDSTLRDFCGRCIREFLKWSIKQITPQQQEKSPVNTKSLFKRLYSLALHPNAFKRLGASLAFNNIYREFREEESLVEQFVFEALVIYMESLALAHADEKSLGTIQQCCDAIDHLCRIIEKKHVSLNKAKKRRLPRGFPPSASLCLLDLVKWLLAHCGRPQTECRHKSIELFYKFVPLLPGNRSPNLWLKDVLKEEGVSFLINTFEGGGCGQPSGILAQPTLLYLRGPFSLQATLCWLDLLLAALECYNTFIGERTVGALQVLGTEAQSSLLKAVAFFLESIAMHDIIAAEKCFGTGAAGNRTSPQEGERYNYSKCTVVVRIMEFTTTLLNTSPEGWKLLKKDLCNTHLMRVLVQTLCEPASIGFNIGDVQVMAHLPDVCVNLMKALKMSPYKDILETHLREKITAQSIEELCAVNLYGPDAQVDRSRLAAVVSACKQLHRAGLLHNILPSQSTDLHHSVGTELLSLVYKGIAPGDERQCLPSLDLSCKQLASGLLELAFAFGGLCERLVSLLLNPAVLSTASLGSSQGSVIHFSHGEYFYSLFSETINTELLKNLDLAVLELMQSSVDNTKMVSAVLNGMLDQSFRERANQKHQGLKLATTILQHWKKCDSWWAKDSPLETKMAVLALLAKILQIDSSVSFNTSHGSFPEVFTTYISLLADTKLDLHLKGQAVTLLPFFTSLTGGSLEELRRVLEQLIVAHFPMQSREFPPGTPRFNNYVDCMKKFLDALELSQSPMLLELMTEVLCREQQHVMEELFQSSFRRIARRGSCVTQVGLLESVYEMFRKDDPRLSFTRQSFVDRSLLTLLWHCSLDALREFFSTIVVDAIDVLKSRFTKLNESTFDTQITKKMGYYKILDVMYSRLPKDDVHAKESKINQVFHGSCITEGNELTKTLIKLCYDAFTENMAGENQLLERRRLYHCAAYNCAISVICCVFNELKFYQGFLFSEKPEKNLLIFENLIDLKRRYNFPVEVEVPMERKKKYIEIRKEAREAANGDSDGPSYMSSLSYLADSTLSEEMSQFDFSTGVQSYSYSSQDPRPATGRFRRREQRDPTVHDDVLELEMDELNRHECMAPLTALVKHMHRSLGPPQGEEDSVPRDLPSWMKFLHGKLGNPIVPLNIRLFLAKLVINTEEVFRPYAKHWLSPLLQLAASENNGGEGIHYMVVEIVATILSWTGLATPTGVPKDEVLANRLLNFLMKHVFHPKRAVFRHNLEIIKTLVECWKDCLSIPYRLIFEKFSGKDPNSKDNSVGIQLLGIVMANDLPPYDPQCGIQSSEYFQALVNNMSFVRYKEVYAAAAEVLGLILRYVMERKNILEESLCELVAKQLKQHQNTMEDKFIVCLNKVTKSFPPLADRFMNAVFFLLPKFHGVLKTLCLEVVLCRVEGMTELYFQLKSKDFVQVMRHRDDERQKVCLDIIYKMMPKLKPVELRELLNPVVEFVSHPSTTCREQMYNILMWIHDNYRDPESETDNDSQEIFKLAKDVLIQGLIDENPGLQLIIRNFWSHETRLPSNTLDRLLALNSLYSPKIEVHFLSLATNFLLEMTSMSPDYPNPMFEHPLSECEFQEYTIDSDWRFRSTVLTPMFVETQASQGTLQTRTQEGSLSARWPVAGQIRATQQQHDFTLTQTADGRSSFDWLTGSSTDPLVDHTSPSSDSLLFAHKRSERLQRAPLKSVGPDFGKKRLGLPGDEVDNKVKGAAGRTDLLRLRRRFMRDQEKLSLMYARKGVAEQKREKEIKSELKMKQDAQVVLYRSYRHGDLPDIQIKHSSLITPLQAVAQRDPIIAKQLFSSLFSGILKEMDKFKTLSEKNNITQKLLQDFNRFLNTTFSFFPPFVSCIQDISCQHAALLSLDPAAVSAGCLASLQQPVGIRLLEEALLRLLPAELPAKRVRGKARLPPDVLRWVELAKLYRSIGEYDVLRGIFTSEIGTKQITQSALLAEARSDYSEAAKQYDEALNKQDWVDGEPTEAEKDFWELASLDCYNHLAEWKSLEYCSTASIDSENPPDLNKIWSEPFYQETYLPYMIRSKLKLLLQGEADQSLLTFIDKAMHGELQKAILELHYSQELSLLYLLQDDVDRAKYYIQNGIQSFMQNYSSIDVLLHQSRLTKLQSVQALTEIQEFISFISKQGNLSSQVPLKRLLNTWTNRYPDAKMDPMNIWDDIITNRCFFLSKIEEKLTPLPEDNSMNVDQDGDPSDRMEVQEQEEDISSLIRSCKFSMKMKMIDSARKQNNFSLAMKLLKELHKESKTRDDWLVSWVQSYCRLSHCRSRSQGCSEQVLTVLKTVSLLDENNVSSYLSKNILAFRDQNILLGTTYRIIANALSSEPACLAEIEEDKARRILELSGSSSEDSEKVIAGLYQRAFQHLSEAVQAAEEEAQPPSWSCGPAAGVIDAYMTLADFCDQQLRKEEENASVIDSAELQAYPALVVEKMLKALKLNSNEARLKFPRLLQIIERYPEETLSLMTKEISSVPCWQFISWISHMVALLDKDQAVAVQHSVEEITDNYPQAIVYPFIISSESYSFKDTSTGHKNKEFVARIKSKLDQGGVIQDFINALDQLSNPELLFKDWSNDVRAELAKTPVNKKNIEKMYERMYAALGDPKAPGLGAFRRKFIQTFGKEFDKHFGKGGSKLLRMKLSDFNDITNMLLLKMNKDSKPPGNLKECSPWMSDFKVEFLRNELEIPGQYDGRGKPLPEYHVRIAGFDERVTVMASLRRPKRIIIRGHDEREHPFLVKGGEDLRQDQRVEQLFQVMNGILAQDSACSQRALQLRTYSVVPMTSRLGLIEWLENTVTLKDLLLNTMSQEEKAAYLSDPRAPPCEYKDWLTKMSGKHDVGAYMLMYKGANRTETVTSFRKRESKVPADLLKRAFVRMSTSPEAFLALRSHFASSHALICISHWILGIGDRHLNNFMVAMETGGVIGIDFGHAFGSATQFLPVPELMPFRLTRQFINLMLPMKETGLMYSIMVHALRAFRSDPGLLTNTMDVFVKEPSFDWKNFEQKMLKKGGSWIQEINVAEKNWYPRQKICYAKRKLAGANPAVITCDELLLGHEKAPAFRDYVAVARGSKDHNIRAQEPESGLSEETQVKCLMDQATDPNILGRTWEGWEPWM
The nature of series [8]: Ratio of drug level in kidney to plasma of human SW620 cell xenografted athymic nude CD1 mouse at 10 mg/kg, ip measured after 60 mins by HPLC analysis. It counts as ADME, organism-based. The procedure, abridged: (§3)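 Female CD-1 nu/nu mice bearing s.c. flank SW620 tumours (1×10^7 cells, ~650 mm³ at 10–14 days) given 10 mg/kg i.p. Tissues snap frozen, homogenised 1:3 in PBS. Acetonitrile precipitation, C18 HPLC with acetate pH 5/acetonitrile 75:25 mobile phase, UV 329 nm; tissue levels by method of addition. Tissue/plasma ratio, mean of three mice per time.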

A short description of series [9]: Ratio of drug level in kidney to plasma of human SW620 cell xenografted athymic nude CD1 mouse at 10 mg/kg, ip measured after 240 mins by HPLC analysis. It counts as ADME, organism-based. The procedure, abridged:
as §3

The nature of series [10]: Ratio of drug level in spleen to plasma of human SW620 cell xenografted athymic nude CD1 mouse at 10 mg/kg, ip measured after 90 mins by HPLC analysis. The format is ADME, organism-based. A digest of the protocol:
as §3

Series [11] can be described thus: Inhibition of DNA-PK in Chinese hamster DNA-PK proficient V3-YAC cells assessed as potentiation of etoposide-induced cytotoxicity by measuring fold change in etoposide LD90 at 0.5 umol/L measured after 16 hrs by crystal violet staining based assay relative to etoposide alone. Details: species or system Cricetulus griseus. To be noted: dose 0.5 µmol/L, condition cancer. The procedure, abridged: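 V3-YAC Chinese hamster ovary cells (human DNA-PKcs YAC, kept in 500 μg/mL G-418), RPMI 1640/10% FBS. Cells reseeded drug-free, colonies crystal violet stained after 10–14 days; LD90 ratio without/with inhibitor (DMR90).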

Series [12] can be described thus: Cytotoxicity against Chinese hamster DNA-PK proficient V3-YAC cells assessed as cell survival at 0.5 umol/L measured after 16 hrs by crystal violet staining based assay relative to control. It counts as toxicity, Cricetulus griseus. The conditions noted are these: dose 0.5 µmol/L, read-out: Activity. A digest of the protocol: as §2
A short description of series [13]: Cytotoxicity against Chinese hamster DNA-PK deficient V3 cells assessed as reduction in cell survival at 0.5 umol/L measured after 16 hrs in presence of etoposide by crystal violet staining based assay. The format is toxicity, Cricetulus griseus. To be noted: v3, 16 h, 0.5 µM, dose 0.5 µmol/L. The procedure, abridged: as §2
Series [14] is described as follows: Bioavailability in BALB/c mouse at 10 mg/kg, ip by HPLC analysis. The conditions noted are these: in vivo. It counts as ADME, organism-based. A digest of the protocol: as §1
Series [15] can be described thus: Tmax in BALB/c mouse at 10 mg/kg, po by HPLC analysis. To be noted: in vivo. The format is ADME, organism-based. The procedure, abridged: as §1
Series [16] can be described thus: Inhibition of DNA-PK in Chinese hamster DNA-PK proficient V3-YAC cells assessed as potentiation of etoposide-induced cytotoxicity by measuring etoposide LD90 at 0.5 umol/L measured after 16 hrs by crystal violet staining based assay. To be noted: dose 0.5 µmol/L, condition cancer. Details: species or system Cricetulus griseus.

As for `O=c1cc(N2CCOCC2)oc2c(-c3cccc4c3sc3ccccc34)cccc12`, the F in [1] is listed as 100%. The results for the highest concentration (Cmax) in [2] and in series [5] were 500 ng/mL and 2400 ng/mL, respectively. Further, the half-life in series [3] came to 46 min. The viability at 16 h, 0.5 µM stood at 94% in [4] and 97% in [12]. In series [6], the Time was determined as 5.4 days. Also, the half-maximal inhibitory concentration (IC50) in series [7] amounted to 14 nM. Also, the Kp at 1 h in series [8] came out at 3.6. Moreover, in [9], the Kp at 4 h was 1. Further, the concentration ratio (Kp) at 1.5 h in series [10] worked out at 8.7. The “fold change (FC)” value in series [11] was 2.3. Moreover, in series [13], the Activity result was “Toxic”. Further, in series [14], the bioavailability came out at 100%. Moreover, the Tmax in series [15] was 30 min. Further, the LD90 in series [16] worked out at 0.8 µmol/L.

One may read the Cmax as the peak of the concentration-time curve. What is called IC50 is the concentration that gives 50% inhibition. Higher therefore signals lower potency. The Kp is the ratio of the level in a tissue or fluid to that in plasma or blood. A word on the bioavailability: it is the share of a dose that reaches the circulation, judged against a reference dose that is usually intravenous. Higher therefore signals good availability. By Tmax is commonly meant the time from dosing to the highest level.
